# Data from paper PMC10390885 (Clinical Cancer Research, 2023).
# “And” between values parts separate entries of the source, which are not always exact repeats. Equal entries are not always repeated. “Also recorded” adds a separate entry of the source. Where two headings read alike, the source gives them in different places.
# Assays:
# [1] = test system: advanced ER-positive HER2-negative breast cancer; conditions: cited from earlier work
# [2] = test system: ER; conditions: ER+ cell lines; preclinical studies; cited from earlier work
# [3] = test system: postmenopausal women with ER+/HER2− locally advanced or metastatic breast cancer; assay: Phase I safety: adverse events; format: in vivo, human
# Summary of the method: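 Oral tablets were given as a single lead-in dose on day −7, then once daily from day 1 in 28-day cycles. Escalation used a 3+3 design, starting at 600 mg/day with 400 mg steps, plus an expansion cohort at 1,400 mg/day. DLT window ran from day −7 through cycle 1 (35 days). AEs were graded by NCI CTCAE v4.0. All patients dosed on cycle 1 day 1 were included, summarised descriptively.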
# [4] = test system: ER; assay: [18F]-fluoroestradiol; format: in vivo, human; conditions: cycle 2 day 3 vs baseline; 9 patients with FES-avid disease; 600, 1,000, 1,400 mg
# [5] = test system: ER; assay: IHC of ER protein in baseline and on-treatment biopsies; format: in vivo, human; conditions: on-treatment (cycle 2 or 3, day 8) vs baseline biopsies
# Summary of the method: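 Baseline and on-treatment tumour biopsies (cycle 2 or 3, day 8) were stained for ER by IHC in one laboratory and scored by one pathologist. H-score (0–300) = 3×% strong-intensity nuclei + 2×% intermediate + 1×% weak nuclei among tumour cells. Paired samples only.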
# [6] = test system: ER+/HER2− advanced or metastatic breast cancer; assay: Antitumor activity by RECIST v1.1; format: in vivo, human
# [7] = test system: PIK3CA/AKT1 mutations in ctDNA; assay: ctDNA BEAMing digital PCR, PIK3CA/AKT1 mutant allele frequency; format: in vivo, human; conditions: first postbaseline ctDNA sample (cycle 3 day 1 or end-of-treatment)
# Summary of the method: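 Hotspot mutations were measured in plasma ctDNA by BEAMing digital PCR: AKT1 E17K and PIK3CA C420R, E542K, E545G/K, Q546K, M1043I, H1047L/R/Y. Mutant allele fraction at baseline was compared with the first available post-baseline sample (cycle 3 day 1 or end of treatment) in paired samples.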
# [8] = test system: ESR1 mutations in ctDNA; assay: FACT next-generation sequencing ctDNA assay; format: in vivo, human; conditions: 1,400 mg; vs 52% pretreatment
# [9] = test system: ESR1 mutant and wild-type patient-derived xenograft models of ER+ breast cancer; conditions: preclinical, cited from earlier work
# [10] = test system: ER; conditions: preclinical studies; cited from earlier work
# [11] = N = 42, considered related to study drug, any grade
# [12] = N = 42, considered related to study drug, grade 3
# [13] = N = 42, regardless of causality, any grade
# [14] = N = 42, regardless of causality, grade 3
smiles,measurement,setting,value
C[C@]12CC[C@@H]3c4ccc(O)cc4C[C@@H](CCCCCCCCC[S+]([O-])CCCC(F)(F)C(F)(F)F)[C@H]3[C@@H]1CC[C@@H]2O (stereo partly drawn) [fulvestrant],Median PFS,"[1]; SERENA-2, patients treated with fulvestrant",3.7 months
"CC/C(=C(/c1ccc(/C=C/C(=O)O)cc1)c1ccc2[nH]ncc2c1)c1ccc(F)cc1Cl [GDC-0810, reference compound]",ER antagonist/agonist profile,[2],partial agonism
CC1=C(c2cccc(O)c2)[C@H](c2ccc(OCCN3CC(CF)C3)cc2)Oc2ccc(O)cc21 [GDC-0927],AEs leading to withdrawal,[3]; N = 42,no reports and None
same,Deaths,[3]; N = 42,no deaths; also recorded: no reports
same,Dose modifications due to AEs,[3]; N = 42,no dose modifications
same,Grade 4 or grade 5 AEs,[3]; N = 42,no grade 4 or grade 5 AEs; also recorded: no grade 4 or 5 AEs
same,Treatment-related serious adverse events (SAE),[3]; N = 42,no reports
same,Patients with any adverse events,"[3]; N = 42, 600-1,400 mg once daily oral, regardless of causality, any grade",37 n (%) and 37 (88) n (%)
same,Constipation,[3]; [11],6 n (%) and 6 (14) n (%)
same,Diarrhea,[3]; [11],5 n (%) and 5 (12) n (%)
same,Fatigue,[3]; [11],5 n (%) and 5 (12) n (%)
same,Hot flush,[3]; [11],8 n (%) and 8 (19) n (%)
same,Nausea,[3]; [11],8 n (%) and 8 (19) n (%)
same,Patients with at least one adverse event,[3]; [11],30 n (%) and 30 (71) n (%)
same,Total number of events,[3]; [11],109
same,Constipation,[3]; [12],0 n (%)
same,Diarrhea,[3]; [12],0 n (%)
same,Fatigue,[3]; [12],0 n (%)
same,Hot flush,[3]; [12],0 n (%)
same,Nausea,[3]; [12],0 n (%)
same,Patients with at least one adverse event,[3]; [12],0 n (%)
same,Total number of events,[3]; [12],0
same,Anemia,[3]; [13],6 n (%) and 6 (14) n (%)
same,Arthralgia,[3]; [13],8 n (%) and 8 (19) n (%)
same,Aspartate aminotransferase (AST) increased,[3]; [13],5 (12) n (%)
same,Asthenia,[3]; [13],5 (12) n (%)
same,Back pain,[3]; [13],7 n (%) and 7 (17) n (%)
same,Constipation,[3]; [13],9 n (%) and 9 (21) n (%)
same,Cough,[3]; [13],5 (12) n (%)
same,Diarrhea,[3]; [13],9 n (%) and 9 (21) n (%)
same,Fatigue,[3]; [13],8 n (%) and 8 (19) n (%)
same,Headache,[3]; [13],6 n (%) and 6 (14) n (%)
same,Hot flush,[3]; [13],8 n (%) and 8 (19) n (%)
same,Nausea,[3]; [13],14 n (%) and 14 (33) n (%)
same,Pain in extremity,[3]; [13],5 (12) n (%)
same,Vomiting,[3]; [13],7 n (%) and 7 (17) n (%)
same,Anemia,[3]; [14],0 n (%)
same,Arthralgia,[3]; [14],0 n (%)
same,Aspartate aminotransferase (AST) increased,[3]; [14],0 n (%)
same,Asthenia,[3]; [14],1 (2) n (%)
same,Back pain,[3]; [14],2 n (%) and 2 (5) n (%)
same,Constipation,[3]; [14],0 n (%)
same,Cough,[3]; [14],0 n (%)
same,Diarrhea,[3]; [14],0 n (%)
same,Fatigue,[3]; [14],0 n (%)
same,Headache,[3]; [14],0 n (%)
same,Hot flush,[3]; [14],0 n (%)
same,Nausea,[3]; [14],0 n (%)
same,Pain in extremity,[3]; [14],0 n (%)
same,Patients with any adverse events,[3]; [14],9 (21) n (%)
same,Vomiting,[3]; [14],0 n (%)
same,Patients with AEs that led to dose interruptions,"[3]; N = 42, seven patients",17%
same,Patients with at least one SAE considered unrelated to GDC-0927,"[3]; N = 42, seven patients",17%
same,"Patients with AEs of special interest (grade 2 deep vein thrombosis, grade 2 jugular vein thrombosis)","[3]; N = 42, two patients, both considered unrelated",5%
same,DLTs,"[3]; day −7 through first cycle (35 days), 600-1,400 mg/day",no reports of DLTs
same,MTD,"[3]; oral once daily, doses up to the MAD of 1,400 mg/day",not reached
same,Reduction in FES uptake,[4],> 90%
same,"Reduction in ER expression (ER protein, IHC), average",[5],approximately 40%
same,Confirmed complete or partial responses,[6]; N = 42,no complete or partial responses; also recorded: no confirmed CRs or PRs
same,Patients with confirmed best overall response of non-CR/PD,"[6]; five patients, all at 1,400 mg",14%
same,Patients achieving clinical benefit,"[6]; patients with baseline ctDNA ESR1 mutation(s), six of 22",27%
same,Patients achieving clinical benefit,"[6]; patients without detectable baseline ctDNA ESR1 mutations, 6 of 20",30%
same,Patients with decline in PIK3CA/AKT1 MAF,[7],8 of 13
same,Prevalence of ESR1 mutations in on-treatment samples,[8],35%
same,Tolerability at efficacious dose range,[9]; 10–100 mg/kg/day,well tolerated
same,Antitumor activity in xenograft models,[9]; ER+ breast cancer xenograft models,induces tumor regression; also recorded: dose-dependent antitumor activity
same,In vivo efficacious dose range,[9],10 to 100 mg/kg/day
same,ER antagonist/agonist profile,[2],full antagonist profile
same,ER degradation,[2],ER degradation in all ER^+ cell lines tested
same,ER agonism in the uterus,[10],lacked ER agonism
C[C@@H]1Cc2c(ccc3[nH]ncc23)[C@@H](c2ccc(NC3CN(CCCF)C3)cn2)N1CC(F)(F)F [camizestrant],Median PFS,"[1]; SERENA-2, camizestrant 75 mg",7.2 months
same,Median PFS,"[1]; SERENA-2, camizestrant 150 mg",7.7 months
